Each structure is given as a SMILES string.

Format in all cases: functional
Assay [1] deals with Rattus norvegicus. Put plainly: Effect on level of high density lipoprotein cholesterol (relative to untreated control) in cholesterol fed-male rats at 68 mg/kg/day. In short, it runs like this:
(§1)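 Male Sprague–Dawley rats (groups of six) fed a cholic acid- and cholesterol-supplemented diet; compound mixed into the diet, given ad libitum for eight days. Lipoproteins were separated by ultracentrifugation, and cholesterol was measured by an enzymatic colorimetric method. Results are % change versus untreated controls, with significance at p < 0.05.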

Assay [2] concerns Rattus norvegicus. As to the kind of experiment: Effect on level of total cholesterol (relative to untreated control) in cholesterol fed-male rats at 68 mg/kg/day. The gist of the method:
as §1

The subject of assay [3] is Rattus norvegicus. As to the kind of experiment: Effect on change in body weight gain (relative to untreated control) in cholesterol fed-male rats at 68 mg/kg/day. The gist of the method:
(§2)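 Male Sprague–Dawley rats, six per group, on a cholic acid- and cholesterol-supplemented diet. Compounds were mixed into the diet and given ad libitum for eight days. Change in body weight gain is expressed as a percentage of untreated controls. Significance was set at p < 0.05 versus untreated controls.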

Assay [4] deals with Rattus norvegicus. Put plainly: Effect on level of triglyceride in (relative to untreated control) in cholesterol fed-male rats at 68 mg/kg/day. The gist of the method:
(§3)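 Serum triglycerides were measured in groups of six male Sprague–Dawley rats on a cholic acid/cholesterol-supplemented diet. Compound was dosed in the diet, ad libitum, for eight days. Results are % change relative to untreated controls, with significance at p < 0.05.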

Assay [5] deals with Rattus norvegicus. As to the kind of experiment: Effect on level of apolipoprotein (Apo) AI (relative to untreated control) in cholesterol fed-male rats at 68 mg/kg/day. The gist of the method:
(§4)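 Six male Sprague–Dawley rats per group, fed a cholic acid/cholesterol-supplemented diet, received compound in the diet ad libitum for eight days. Serum Apo A–I was measured by SDS-PAGE or by rat competition ELISA and reported as % change versus untreated controls (p < 0.05). Gemfibrozil was the internal positive control in each study.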

Assay [6] concerns Rattus norvegicus. Put plainly: Effect on level of high density lipoprotein cholesterol (relative to untreated control) in cholesterol fed-male rats at 74 mg/kg/day. The gist of the method:
as §1

In assay [7] the test system is Rattus norvegicus. As to the kind of experiment: Effect on change in body weight gain (relative to untreated control) in cholesterol fed-male rats at 74 mg/kg/day. The gist of the method:
as §2

Assay [8] has as its system Rattus norvegicus. Put plainly: Effect on level of total cholesterol (relative to untreated control) in cholesterol fed-male rats at 74 mg/kg/day. In short, it runs like this: as §1
Assay [9] concerns Rattus norvegicus. As to the kind of experiment: Effect on level of triglyceride in (relative to untreated control) in cholesterol fed-male rats at 74 mg/kg/day. In short, it runs like this:
as §3

The subject of assay [10] is Rattus norvegicus. As to the kind of experiment: Effect on level of apolipoprotein (Apo) AI (relative to untreated control) in cholesterol fed-male rats at 74 mg/kg/day. In short, it runs like this: as §4
The subject of assay [11] is Rattus norvegicus. As to the kind of experiment: Effect on level of apolipoprotein (Apo) AI (relative to untreated control) in cholesterol fed-male rats at 40 mg/kg/day. The gist of the method: as §4
Assay [12] has as its system Rattus norvegicus. As to the kind of experiment: Effect on level of high density lipoprotein cholesterol (relative to untreated control) in cholesterol fed-male rats at 40 mg/kg/day. In short, it runs like this:
(§5)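 Cholic acid/cholesterol-fed male Sprague–Dawley rats (n = 6 per group) were dosed via diet ad libitum for eight days. Lipoproteins were separated by ultracentrifugation and HDL cholesterol was quantified by an enzymatic colorimetric method. Values are % change relative to untreated controls, with significance at p < 0.05. Gemfibrozil was the internal positive control.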

Assay [13] deals with Rattus norvegicus. As to the kind of experiment: Effect on change in body weight gain (relative to untreated control) in cholesterol fed-male rats at 40 mg/kg/day. In short, it runs like this: as §2
Assay [14] has as its system Rattus norvegicus. Put plainly: Effect on level of total cholesterol (relative to untreated control) in cholesterol fed-male rats at 40 mg/kg/day. The gist of the method: as §1
Assay [15] deals with Rattus norvegicus. As to the kind of experiment: Effect on level of triglyceride in (relative to untreated control) in cholesterol fed-male rats at 40 mg/kg/day. The gist of the method:
as §3

Assay [16] concerns Rattus norvegicus. Put plainly: Effect on level of high density lipoprotein cholesterol (relative to untreated control) in cholesterol fed-male rats at 80 mg/kg/day. In short, it runs like this:
as §1

In assay [17] the test system is Rattus norvegicus. Put plainly: Effect on level of total cholesterol (relative to untreated control) in cholesterol fed-male rats at 80 mg/kg/day. The gist of the method: as §1
The test system of assay [18] is Rattus norvegicus. Put plainly: Effect on change in body weight gain (relative to untreated control) in cholesterol fed-male rats at 80 mg/kg/day. In short, it runs like this: as §2
The subject of assay [19] is Rattus norvegicus. Put plainly: Effect on level of apolipoprotein (Apo) AI (relative to untreated control) in cholesterol fed-male rats at 80 mg/kg/day. In short, it runs like this:
as §4

For assay [20], the system named is Rattus norvegicus. As to the kind of experiment: Effect on level of triglyceride in (relative to untreated control) in cholesterol fed-male rats at 80 mg/kg/day. In short, it runs like this: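 Compound given in diet ad libitum for eight days to groups of six male Sprague–Dawley rats on a cholic acid and cholesterol-supplemented diet. Serum triglycerides expressed as % change relative to untreated controls, with significance at p < 0.05. Gemfibrozil served as internal positive control within each study.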

For assay [21], the system named is Rattus norvegicus. As to the kind of experiment: Effect on level of high density lipoprotein cholesterol (relative to untreated control) in cholesterol fed-male rats at 55 mg/kg/day. The gist of the method: as §5
Assay [22] deals with Rattus norvegicus. As to the kind of experiment: Effect on change in body weight gain (relative to untreated control) in cholesterol fed-male rats at 55 mg/kg/day. In short, it runs like this: as §2
Assay [23] relates to Rattus norvegicus. As to the kind of experiment: Effect on level of total cholesterol (relative to untreated control) in cholesterol fed-male rats at 55 mg/kg/day. In short, it runs like this: as §1
The subject of assay [24] is Rattus norvegicus. As to the kind of experiment: Effect on level of triglyceride in (relative to untreated control) in cholesterol fed-male rats at 55 mg/kg/day. The gist of the method: as §3
The test system of assay [25] is Rattus norvegicus. Put plainly: Effect on level of apolipoprotein (Apo) AI (relative to untreated control) in cholesterol fed-male rats at 55 mg/kg/day. The gist of the method: as §4
The test system of assay [26] is Rattus norvegicus. As to the kind of experiment: Effect on level of high density lipoprotein cholesterol (relative to untreated control) in cholesterol fed-male rats at 75 mg/kg/day. The gist of the method:
as §1

In assay [27] the test system is Rattus norvegicus. As to the kind of experiment: Effect on level of total cholesterol (relative to untreated control) in cholesterol fed-male rats at 75 mg/kg/day. The gist of the method:
as §1

For assay [28], the system named is Rattus norvegicus. Put plainly: Effect on level of triglyceride in (relative to untreated control) in cholesterol fed-male rats at 75 mg/kg/day. The gist of the method:
as §3

Assay [29] relates to Rattus norvegicus. Put plainly: Effect on level of apolipoprotein (Apo) AI (relative to untreated control) in cholesterol fed-male rats at 75 mg/kg/day. The gist of the method: as §4
Assay [30] relates to Rattus norvegicus. As to the kind of experiment: Effect on change in body weight gain (relative to untreated control) in cholesterol fed-male rats at 75 mg/kg/day. In short, it runs like this: as §2
For assay [31], the system named is Rattus norvegicus. Put plainly: Effect on level of high density lipoprotein cholesterol (relative to untreated control) in cholesterol fed-male rats at 66 mg/kg/day. In short, it runs like this:
as §1

In assay [32] the test system is Rattus norvegicus. As to the kind of experiment: Effect on level of total cholesterol (relative to untreated control) in cholesterol fed-male rats at 66 mg/kg/day. In short, it runs like this: as §1
For assay [33], the system named is Rattus norvegicus. As to the kind of experiment: Effect on change in body weight gain (relative to untreated control) in cholesterol fed-male rats at 66 mg/kg/day. The gist of the method: as §2
For assay [34], the system named is Rattus norvegicus. As to the kind of experiment: Effect on level of triglyceride in (relative to untreated control) in cholesterol fed-male rats at 66 mg/kg/day. In short, it runs like this: as §3
Assay [35] relates to Rattus norvegicus. As to the kind of experiment: Effect on level of apolipoprotein (Apo) AI (relative to untreated control) in cholesterol fed-male rats at 66 mg/kg/day. The gist of the method:
as §4

With `Cc1ccc(Cl)cc1N/C(S)=N/C[C@H](C)O`, the Activity in assay [1] was 33%; in assay [2], 30%; in assay [3], -68%; in [4], -75%; in assay [5], 8%.
As for `Cc1ccc(N/C(S)=N/CCO)cc1Cl`, the Activity in assay [6] is on record as 72%; in assay [7], -77%; in [8], 15%; in [9], -15%; in assay [10], -5%.
For `Cc1ccc(Cl)cc1/N=C(\S)NCCCO`, in that order: 82%, -63%, 3%, -80% and 24%.
For `Cc1cccc(Cl)c1/N=C(\S)NCCO`, the Activity in assay [11] is given as -34%; in [12], 23%; in [13], -155%; in assay [14], 8%; in assay [15], -48%.
Consider `COc1ccc(Cl)cc1/N=C(\S)NCCO`, for which the Activity in assay [16] is 106%; in [17] it was 66%; in assay [18] it was -38%; in assay [19] it was 30%; in [20] it was -27%.
Take `Cc1ccc(Cl)cc1/N=C(\S)NCCO`: the Activity in [21] is on record as 75%; in assay [22], -104%; in assay [23] it was 39%; in assay [24], -53%; in assay [25], 48%.
Consider `Cc1ccc(Cl)cc1/N=C(\S)N(C)CCO`, for which the Activity in assay [26] is 100%; in assay [27], 29%; in assay [28] it was -47%; in assay [29] it was 40%; in assay [30], -31%.
For the compound `Cc1ccc(Cl)cc1/N=C(\S)NC(C)(C)CO`, the Activity in assay [16] was 58%; in assay [17], -13%; in assay [18], -23%; in assay [19], 23%; in assay [20], -15%.
As for `OCC/N=C(\S)Nc1cccc(Cl)c1`, the Activity in assay [31] is recorded as 79%; in assay [32] it was 30%; in assay [33], -70%; in [34] it was -31%; in assay [35], 43%.

Source of the values: ChEMBL document CHEMBL1144306, “1-Hydroxyalkyl-3-phenylthioureas as novel HDL-elevating agents” (2005).
